Activity calls are given as the source filed them. No cut-off for these calls is given here.
Legend:
Oryctolagus cuniculus [1] = species on record: Oryctolagus cuniculus; test: Vasorelaxant effect at a concentration of 10e-4 M on rabbit aortic rings previously contracted with 50 mM KCl.; type: functional, Aorta; parameters: unit not given here
Method in brief: (§1)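 Rabbit aortic rings precontracted with 50 mM KCl or 1.0 μM norepinephrine, then exposed to increasing concentrations of test agent. Relaxation recorded at each concentration.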

[2] = molecular target: Voltage-gated L-type calcium channel (Rattus norvegicus, UniProt P22002+Q02485+P27732); test: Affinity to bind dihydropyridine receptor (DHP receptor) by inhibiting the radioligand [3H]nitrendipine; type: protein assay
Method in brief: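 [3H]nitrendipine displacement, rat brain cortical membranes. Each compound first screened at 1000 nM; if inhibition exceeded 40%, a four- to seven-point curve with unlabeled compound was run. IC50 generally mean of two experiments, each in triplicate. ">1000 nM" means under 40% inhibition of control binding at 1000 nM.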

Oryctolagus cuniculus [3] = species on record: Oryctolagus cuniculus; test: Vasorelaxant effect at a concentration of 10e-6 M on rabbit aortic rings previously contracted with 50 mM KCl.; type: functional, Aorta; parameters: unit not given here; method in brief: as §1
Rattus norvegicus [4] = species on record: Rattus norvegicus; test: Cardiovascular activity in isolated rat heart, concentration producing 25% increase in LV + dP/dtmax.; type: functional
Method in brief: (§2)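 Isolated Langendorff-perfused rat heart. Coronary flow (CF), LV +dP/dtmax and heart rate recorded during exposure to test agent. Value is the concentration giving a 25% rise in CF or in LV +dP/dtmax, mean ± SE. At least two hearts per compound.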

Oryctolagus cuniculus [5] = species on record: Oryctolagus cuniculus; test: Vasorelaxant effect at a concentration of 10e-6 M on rabbit aortic rings previously contracted with 1.0 uM Norepinephrine.; type: functional, Aorta; parameters: unit not given here; method in brief: as §1
Oryctolagus cuniculus [6] = species on record: Oryctolagus cuniculus; test: Vasorelaxant effect at a concentration of 10e-7 M on rabbit aortic rings previously contracted with 1.0 uM Norepinephrine.; type: functional, Aorta; parameters: unit not given here; method in brief: as §1
Oryctolagus cuniculus [7] = species on record: Oryctolagus cuniculus; test: Vasorelaxant effect at a concentration of 10e-4 M on rabbit aortic rings previously contracted with 1.0 uM Norepinephrine.; type: functional, Aorta; parameters: unit not given here; method in brief: as §1
Oryctolagus cuniculus [8] = species on record: Oryctolagus cuniculus; test: Vasorelaxant effect at a concentration of 10e-5 M on rabbit aortic rings previously contracted with 50 mM KCl.; type: functional, Aorta; parameters: unit not given here; method in brief: as §1
Rattus norvegicus [9] = species on record: Rattus norvegicus; test: Compound was tested for the cardiovascular activity in isolated rat heart. Value represents the concentration producing 25% increase in CF (cardiac flow); NA indicates not active; type: functional; method in brief: as §2
Oryctolagus cuniculus [10] = species on record: Oryctolagus cuniculus; test: Vasorelaxant effect at a concentration of 10e-7 M on rabbit aortic rings previously contracted with 50 mM KCl.; type: functional, Aorta; parameters: unit not given here; method in brief: as §1
Oryctolagus cuniculus [11] = species on record: Oryctolagus cuniculus; test: Vasorelaxant effect at a concentration of 10e-5 M on rabbit aortic rings previously contracted with 1.0 uM Norepinephrine.; type: functional, Aorta; parameters: unit not given here; method in brief: as §1
Oryctolagus cuniculus [12] = species on record: Oryctolagus cuniculus; test: Vasoconstrictor effect at a concentration of 3 x 10e-8 M using nondepolarized isolated rings from rabbit.; type: functional
Oryctolagus cuniculus [13] = species on record: Oryctolagus cuniculus; test: Vasoconstrictor effect at a concentration of 10e-7 M using partially depolarized isolated rings from rabbit.; type: functional
Oryctolagus cuniculus [14] = species on record: Oryctolagus cuniculus; test: Vasoconstrictor effect at a concentration of 3 x 10e-8 M using partially depolarized isolated rings from rabbit.; type: functional
Oryctolagus cuniculus [15] = species on record: Oryctolagus cuniculus; test: Vasoconstrictor effect at a concentration of 10e-9 M using nondepolarized isolated rings from rabbit.; type: functional
Oryctolagus cuniculus [16] = species on record: Oryctolagus cuniculus; test: Vasoconstrictor effect at a concentration of 10e-6 M using partially depolarized isolated rings from rabbit.; type: functional
Oryctolagus cuniculus [17] = species on record: Oryctolagus cuniculus; test: Vasoconstrictor effect at a concentration of 10e-7 M using nondepolarized isolated rings from rabbit.; type: functional
Oryctolagus cuniculus [18] = species on record: Oryctolagus cuniculus; test: Vasoconstrictor effect at a concentration of 10e-8 M using nondepolarized isolated rings from rabbit.; type: functional
Oryctolagus cuniculus [19] = species on record: Oryctolagus cuniculus; test: Vasoconstrictor effect at a concentration of 10e-8 M using partially depolarized isolated rings from rabbit.; type: functional
Oryctolagus cuniculus [20] = species on record: Oryctolagus cuniculus; test: Vasoconstrictor effect at a concentration of 3 x 10e-9 M using partially depolarized isolated rings from rabbit.; type: functional
Oryctolagus cuniculus [21] = species on record: Oryctolagus cuniculus; test: Vasoconstrictor effect at a concentration of 10e-6 M using nondepolarized isolated rings from rabbit.; type: functional
Oryctolagus cuniculus [22] = species on record: Oryctolagus cuniculus; test: Vasoconstrictor effect at a concentration of 10e-9 M using partially depolarized isolated rings from rabbit.; type: functional
Oryctolagus cuniculus [23] = species on record: Oryctolagus cuniculus; test: Vasoconstrictor effect at a concentration of 3 x 10e-9 M using nondepolarized isolated rings from rabbit.; type: functional
Rattus norvegicus [24] = species on record: Rattus norvegicus; test: Cardiovascular activity in isolated rat heart, concentration producing 25% increase in CF (cardiac flow).; type: functional; method in brief: as §2
Oryctolagus cuniculus [25] = species on record: Oryctolagus cuniculus; test: Vasorelaxant effect at a concentration of 10e-9 M on rabbit aortic rings previously contracted with 50 mM KCl.; type: functional, Aorta; method in brief: as §1
Oryctolagus cuniculus [26] = species on record: Oryctolagus cuniculus; test: Vasorelaxant effect at a concentration of 10e-10 M on rabbit aortic rings previously contracted with 50 mM KCl.; type: functional, Aorta
Method in brief: (§3)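 They were then exposed to increasing concentrations of the test agent, and relaxation of the precontraction was recorded as calcium channel blocking activity.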

Oryctolagus cuniculus [27] = species on record: Oryctolagus cuniculus; test: Vasorelaxant effect at a concentration of 10e-8 M on rabbit aortic rings previously contracted with 1.0 uM Norepinephrine.; type: functional, Aorta; method in brief: as §1
Oryctolagus cuniculus [28] = species on record: Oryctolagus cuniculus; test: Vasorelaxant effect at a concentration of 10e-10 M on rabbit aortic rings previously contracted with 1.0 uM Norepinephrine.; type: functional, Aorta; method in brief: as §3
Oryctolagus cuniculus [29] = species on record: Oryctolagus cuniculus; test: Vasorelaxant effect at a concentration of 10e-8 M on rabbit aortic rings previously contracted with 50 mM KCl.; type: functional, Aorta; method in brief: as §1
Oryctolagus cuniculus [30] = species on record: Oryctolagus cuniculus; test: Vasorelaxant effect at a concentration of 10e-9 M on rabbit aortic rings previously contracted with 1.0 uM Norepinephrine.; type: functional, Aorta; method in brief: as §1
Rattus norvegicus [31] = species on record: Rattus norvegicus; test: Compound was tested for its effect on coronary vasodilator in isolated rat hearts.; type: functional
Method in brief: (§4)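 Coronary vasodilation and ventricular contractility measured in isolated Langendorff-perfused rat hearts. EC25 (concentration raising the parameter by 25%) given as mean ± SEM of four to six hearts.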

Rattus norvegicus [32] = species on record: Rattus norvegicus; test: Compound was tested for its effect on ventricular cantractility in isolated rat hearts.; type: functional, Cardiac ventricle; method in brief: as §4
Rattus norvegicus [33] = species on record: Rattus norvegicus; test: Compound was tested for the cardiovascular activity in isolated rat heart. Value represents the concentration producing 25% increase in LV + dP/dtmax; NA indicates not active; type: functional; method in brief: as §2

CCO/C(O)=C1\C(CS(=O)(=O)c2ccccc2)=NC(C)=C(C#N)C1c1ccccc1 (stereo unspecified)
Vasorelaxant effect (Oryctolagus cuniculus [1]): 54 | IC50 [2]: 480 nM | Vasorelaxant effect (Oryctolagus cuniculus [3]): 1 | EC25 (Rattus norvegicus [4]): 960 nM | Vasorelaxant effect (Oryctolagus cuniculus [5]): 1 | Vasorelaxant effect (Oryctolagus cuniculus [6]): 0 | Vasorelaxant effect (Oryctolagus cuniculus [7]): 6 | Vasorelaxant effect (Oryctolagus cuniculus [8]): 26 | EC25 (Rattus norvegicus [9]): inactive | Vasorelaxant effect (Oryctolagus cuniculus [10]): 4 | Vasorelaxant effect (Oryctolagus cuniculus [11]): 0

CC1=C(C#N)C(c2ccccc2C(F)(F)F)/C(=C(\O)OC(C)C)C(CSc2ccccc2)=N1 (stereo unspecified)
Vasorelaxant effect (Oryctolagus cuniculus [1]): 74 | IC50 [2]: 250 nM | Vasorelaxant effect (Oryctolagus cuniculus [3]): 2 | Vasorelaxant effect (Oryctolagus cuniculus [5]): -2 | Vasorelaxant effect (Oryctolagus cuniculus [6]): -1 | Vasorelaxant effect (Oryctolagus cuniculus [7]): 9 | Vasorelaxant effect (Oryctolagus cuniculus [8]): 30 | Vasorelaxant effect (Oryctolagus cuniculus [10]): 0 | Vasorelaxant effect (Oryctolagus cuniculus [11]): 8

COC(=O)C1=C(C)NC(C)=C([N+](=O)[O-])C1c1ccccc1C(F)(F)F (stereo unspecified)
Vasoconstriction effect (Oryctolagus cuniculus [12]): 1.5 | Vasoconstriction effect (Oryctolagus cuniculus [13]): 82.1 | Vasoconstriction effect (Oryctolagus cuniculus [14]): 59.2 | Vasoconstriction effect (Oryctolagus cuniculus [15]): 0 | Vasoconstriction effect (Oryctolagus cuniculus [16]): 93.2 | Vasoconstriction effect (Oryctolagus cuniculus [17]): 10 | Vasoconstriction effect (Oryctolagus cuniculus [18]): 0 | Vasoconstriction effect (Oryctolagus cuniculus [19]): 32.4 | Vasoconstriction effect (Oryctolagus cuniculus [20]): 10.2 | Vasoconstriction effect (Oryctolagus cuniculus [21]): 15.9 | Vasoconstriction effect (Oryctolagus cuniculus [22]): 3.2 | Vasoconstriction effect (Oryctolagus cuniculus [23]): 0

CCO/C(O)=C1\C(CS(=O)(=O)c2ccc(N)cc2)=NC(C)=C(C#N)C1c1ccccc1C(F)(F)F (stereo unspecified)
Vasorelaxant effect (Oryctolagus cuniculus [1]): 69 | IC50 [2]: 1000 nM | Vasorelaxant effect (Oryctolagus cuniculus [3]): 5 | EC25 (Rattus norvegicus [4]): 840 nM | EC25 (Rattus norvegicus [24]): 940 nM | Vasorelaxant effect (Oryctolagus cuniculus [5]): 2 | Vasorelaxant effect (Oryctolagus cuniculus [6]): 2 | Vasorelaxant effect (Oryctolagus cuniculus [7]): 5 | Vasorelaxant effect (Oryctolagus cuniculus [8]): 38 | Vasorelaxant effect (Oryctolagus cuniculus [10]): 2 | Vasorelaxant effect (Oryctolagus cuniculus [11]): 2

COC(=O)C1=C(C)NC(C)=C(C(=O)OC)C1c1ccccc1[N+](=O)[O-] [NIFEDIPINE]
Vasorelaxant effect (Oryctolagus cuniculus [25]): -1.7 | Vasorelaxant effect (Oryctolagus cuniculus [3]): 89.4 | Vasorelaxant effect (Oryctolagus cuniculus [26]): -3.1 | Vasorelaxant effect (Oryctolagus cuniculus [27]): -1.1 | Vasorelaxant effect (Oryctolagus cuniculus [28]): -1 | Vasorelaxant effect (Oryctolagus cuniculus [5]): 3.5 | Vasorelaxant effect (Oryctolagus cuniculus [6]): 1 | Vasorelaxant effect (Oryctolagus cuniculus [29]): 24.7 | Vasorelaxant effect (Oryctolagus cuniculus [8]): 92.6 | Vasorelaxant effect (Oryctolagus cuniculus [30]): -1.2 | Vasorelaxant effect (Oryctolagus cuniculus [10]): 65.8 | Vasorelaxant effect (Oryctolagus cuniculus [11]): 6.1

C=CCO/C(O)=C1\C(CS(=O)(=O)c2ccccc2)=NC(C)=C(C#N)C1c1ccccc1C(F)(F)F (stereo unspecified)
IC50 [2]: 580 nM | EC25 (Rattus norvegicus [4]): 300 nM | EC25 (Rattus norvegicus [24]): <100 nM

CCOC(=O)C1=C(CS(=O)(=O)c2ccncc2)NC(C)=C(C#N)C1c1ccccc1C(F)(F)F (stereo in doubt; 54A)
EC25 (Rattus norvegicus [31]): 128 nM | EC25 (Rattus norvegicus [32]): 701 nM | IC50 [2]: 152 nM

CCO/C(O)=C1\C(CS(=O)(=O)c2ccc(Cl)cc2)=NC(C)=C(C#N)C1c1ccccc1C(F)(F)F (stereo unspecified)
IC50 [2]: 91 nM | EC25 (Rattus norvegicus [33]): inactive | EC25 (Rattus norvegicus [24]): 550 nM

CCO/C(O)=C1\C(C[S+]([O-])c2ccncc2)=NC(C)=C(C#N)C1c1ccccn1 (stereo unspecified)
IC50 [2]: > 1000 nM | EC25 (Rattus norvegicus [33]): inactive | EC25 (Rattus norvegicus [9]): inactive

CCOC(=O)C1=C(CS(=O)(=O)c2ccncc2)NC(C)=C(C#N)C1c1ccccc1C(F)(F)F (stereo in doubt; 54B)
EC25 (Rattus norvegicus [31]): 1622 nM | EC25 (Rattus norvegicus [32]): 888 nM

CC1=C(C#N)C(c2ccccc2C(F)(F)F)/C(=C(\O)OC(C)C)C(C[S+]([O-])c2ccccc2)=N1 (stereo unspecified)
IC50 [2]: 500 nM | EC25 (Rattus norvegicus [33]): inactive | EC25 (Rattus norvegicus [24]): 240 nM

CCO/C(O)=C1\C(CS(=O)(=O)c2ccccc2)=NC(C)=C(C#N)C1c1cccc([N+](=O)[O-])c1 (stereo unspecified)
IC50 [2]: 300 nM | EC25 (Rattus norvegicus [4]): 520 nM | EC25 (Rattus norvegicus [24]): 510 nM

CCO/C(O)=C1\C(C[S+]([O-])c2ccc(OC)cc2)=NC(C)=C(C#N)C1c1ccccc1C(F)(F)F (stereo unspecified)
IC50 [2]: 1200 nM | EC25 (Rattus norvegicus [33]): inactive | EC25 (Rattus norvegicus [24]): 300 nM

CCO/C(O)=C1\C(CSc2ccc(NC(C)=O)cc2)=NC(C)=C(C#N)C1c1ccccc1C(F)(F)F (stereo unspecified)
IC50 [2]: 205 nM | EC25 (Rattus norvegicus [4]): inactive | EC25 (Rattus norvegicus [24]): 260 nM

Source: ChEMBL document CHEMBL1125592, “Calcium channel blocking and positive inotropic activities of ethyl 5-cyano-1,4-dihydro-6-methyl-2-[(phenylsulfonyl)methyl]-4-aryl-3- pyridine-carboxylate and analogues. Synthesis and structure-activity relationships” (J Med Chem, 1991)
